Reference: ChEMBL document CHEMBL1132232, “7alpha-Iodo and 7alpha-fluoro steroids as androgen receptor-mediated imaging agents” (J Med Chem, 1999)

Legend:
Rattus norvegicus [1] = assay: Distribution of tissue Radioactivity following Intravenous injection into castrated male rat thyroid at 1 hour time; assay type: ADME, organism-based, Thyroid gland; settings: in vivo
Procedure, shortened: (§1)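 Male Sprague–Dawley rats, about 250 g, were castrated and injected the next day via the tail vein with 5.4 μCi (2.4 pmol) of 125I tracer in ethanol/saline (1:4). There were 5–6 rats per group. At 0.5, 1, 2 or 4 h, rats were ether-anesthetized and killed by exsanguination. Tissues were dissected, weighed and counted, giving % injected dose/g and prostate/blood ratios.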

Rattus norvegicus [2] = assay: Distribution of tissue Radioactivity following Intravenous injection into castrated male rat fat at 1 hour time; assay type: ADME, organism-based, Adipose tissue; settings: in vivo; procedure, shortened: as §1
Rattus norvegicus [3] = assay: Distribution of tissue Radioactivity following Intravenous injection into castrated male rat spleen at 2 hours time; assay type: ADME, organism-based; settings: in vivo; procedure, shortened: as §1
Rattus norvegicus [4] = assay: Distribution of tissue Radioactivity following subcutaneous injection of […] of 5-alpha-DHT 15 min before the administration of the [125I]- tracer castrated male rat liver at 1 hour time; assay type: ADME, organism-based; settings: in vivo, sc
Procedure, shortened: (§2)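 Castrated male Sprague–Dawley rats, about 250 g, received 5α-DHT subcutaneously in propylene glycol/saline (3:2) 15 min before a tail-vein 125I tracer (5.4 μCi, 2.4 pmol, in ethanol/saline 1:4). There were 5–6 rats per group. At 1 h, rats were ether-anesthetized and exsanguinated. Tissues were weighed and counted as % injected dose/g, plus the prostate/blood ratio.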

Rattus norvegicus [5] = assay: Distribution of tissue Radioactivity following Intravenous injection into castrated male rat prostate/blood at 4 hours time; assay type: ADME, organism-based; settings: in vivo; procedure, shortened: as §1
Rattus norvegicus [6] = assay: Distribution of tissue Radioactivity following Intravenous injection into castrated male rat spleen at 0.5 hours time; assay type: ADME, organism-based; settings: in vivo; procedure, shortened: as §1
Rattus norvegicus [7] = assay: Distribution of tissue radioactivity following subcutaneous injection of […] of 5-alpha-DHT 15 min before the administration of the [125I] tracer castrated male rat prostate 1 hour time; assay type: ADME, organism-based, Prostate gland; settings: in vivo, sc
Rattus norvegicus [8] = assay: Distribution of tissue Radioactivity following Intravenous injection into castrated male rat muscle at 0.5 hours time; assay type: ADME, organism-based; settings: in vivo; procedure, shortened: as §1
Rattus norvegicus [9] = assay: Distribution of tissue Radioactivity following subcutaneous injection of […] of 5-alpha-DHT 15 min before the administration of the [125I]- tracer castrated male rat prostate/blood at 1 hour time; assay type: ADME, organism-based; settings: in vivo, sc; procedure, shortened: as §2
Rattus norvegicus [10] = assay: Distribution of tissue Radioactivity following Intravenous injection into castrated male rat kidney at 0.5 hours time; assay type: ADME, organism-based; settings: in vivo; procedure, shortened: as §1
Rattus norvegicus [11] = assay: Distribution of tissue Radioactivity following Intravenous injection into castrated male rat kidney at 2 hours time; assay type: ADME, organism-based; settings: in vivo; procedure, shortened: as §1
Rattus norvegicus [12] = assay: Distribution of tissue Radioactivity following Intravenous injection into castrated male rat liver at 4 hours time; assay type: ADME, organism-based; settings: in vivo; procedure, shortened: as §1
Rattus norvegicus [13] = assay: Distribution of tissue Radioactivity following Intravenous injection into castrated male rat prostate/blood at 2 hours time; assay type: ADME, organism-based; settings: other tissue; procedure, shortened: as §1
Rattus norvegicus [14] = assay: Distribution of tissue Radioactivity following Intravenous injection into castrated male rat prostate at 0.5 hours time; assay type: ADME, organism-based, Prostate gland; settings: in vivo; procedure, shortened: as §1
Rattus norvegicus [15] = assay: Distribution of tissue Radioactivity following subcutaneous injection of […] of 5-alpha-DHT 15 min before the administration of the [125I]- tracer castrated male rat lung at 1 hour time; assay type: ADME, organism-based; settings: in vivo, sc; procedure, shortened: as §2
Rattus norvegicus [16] = assay: Distribution of tissue Radioactivity following Intravenous injection into castrated male rat fat at 0.5 hours time; assay type: ADME, organism-based, Adipose tissue; settings: in vivo; procedure, shortened: as §1
[17] = target: T1, Androgen receptor (Homo sapiens) (UniProt P10275); settings: CV-1
T1 sequence (whole entry): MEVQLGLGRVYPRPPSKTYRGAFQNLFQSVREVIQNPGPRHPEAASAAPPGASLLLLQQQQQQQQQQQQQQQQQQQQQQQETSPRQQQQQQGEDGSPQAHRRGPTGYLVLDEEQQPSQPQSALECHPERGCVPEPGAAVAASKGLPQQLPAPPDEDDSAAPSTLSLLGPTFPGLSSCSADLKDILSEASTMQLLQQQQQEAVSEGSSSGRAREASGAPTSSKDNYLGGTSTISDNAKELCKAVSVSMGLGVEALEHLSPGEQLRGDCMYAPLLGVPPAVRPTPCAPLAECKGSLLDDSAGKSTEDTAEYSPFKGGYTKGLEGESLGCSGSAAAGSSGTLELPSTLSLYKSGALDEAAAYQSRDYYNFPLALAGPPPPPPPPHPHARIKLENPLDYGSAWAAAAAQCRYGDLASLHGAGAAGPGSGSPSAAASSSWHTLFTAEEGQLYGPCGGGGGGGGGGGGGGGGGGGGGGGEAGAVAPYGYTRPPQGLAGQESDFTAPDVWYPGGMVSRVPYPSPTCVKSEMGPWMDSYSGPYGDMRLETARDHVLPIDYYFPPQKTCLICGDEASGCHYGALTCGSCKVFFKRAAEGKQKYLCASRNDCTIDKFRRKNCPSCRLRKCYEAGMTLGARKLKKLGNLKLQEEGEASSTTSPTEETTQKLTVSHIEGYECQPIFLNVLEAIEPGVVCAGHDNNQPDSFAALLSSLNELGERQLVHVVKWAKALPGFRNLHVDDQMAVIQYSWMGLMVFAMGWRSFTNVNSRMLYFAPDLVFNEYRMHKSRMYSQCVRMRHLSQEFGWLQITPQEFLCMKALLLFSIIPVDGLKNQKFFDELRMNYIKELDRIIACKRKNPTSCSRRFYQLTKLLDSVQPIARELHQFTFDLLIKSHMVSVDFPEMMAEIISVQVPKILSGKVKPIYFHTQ

Rattus norvegicus [18] = assay: Distribution of tissue Radioactivity following subcutaneous injection of […] of 5-alpha-DHT 15 min before the administration of the [125I]- tracer castrated male rat kidney at 1 hour time; assay type: ADME, organism-based; settings: in vivo, sc; procedure, shortened: as §2
Rattus norvegicus [19] = assay: Distribution of tissue Radioactivity following Intravenous injection into castrated male rat prostate at 2 hours time; assay type: ADME, organism-based, Prostate gland; settings: in vivo; procedure, shortened: as §1
Rattus norvegicus [20] = assay: Distribution of tissue Radioactivity following subcutaneous injection of […] of 5-alpha-DHT 15 min before the administration of the [125I]- tracer castrated male rat fat at 1 hour time; assay type: ADME, organism-based, Adipose tissue; settings: in vivo, sc; procedure, shortened: as §2
Rattus norvegicus [21] = assay: Distribution of tissue Radioactivity following Intravenous injection into castrated male rat muscle at 2 hours time; assay type: ADME, organism-based; settings: in vivo; procedure, shortened: as §1
Rattus norvegicus [22] = assay: Distribution of tissue Radioactivity following Intravenous injection into castrated male rat lung at 4 hours time; assay type: ADME, organism-based; settings: in vivo; procedure, shortened: as §1
Rattus norvegicus [23] = assay: Distribution of tissue Radioactivity following Intravenous injection into castrated male rat fat at 4 hours time; assay type: ADME, organism-based, Adipose tissue; settings: in vivo; procedure, shortened: as §1
Rattus norvegicus [24] = assay: Distribution of tissue Radioactivity following subcutaneous injection of […] of 5-alpha-DHT 15 min before the administration of the [125I]- tracer castrated male rat spleen at 1 hour time; assay type: ADME, organism-based; settings: in vivo, sc; procedure, shortened: as §2
Rattus norvegicus [25] = assay: Distribution of tissue Radioactivity following Intravenous injection into castrated male rat muscle at 4 hours time; assay type: ADME, organism-based; settings: in vivo; procedure, shortened: as §1

## C[C@]12CCC(=O)CC1C[C@@H](I)[C@@H]1[C@@H]2CC[C@@]2(C)[C@H]1CC[C@]2(C)O (stereo not given in full)
Rattus norvegicus [1]
  Dose/g: 4.07%
Rattus norvegicus [2]
  Dose/g: 0.25%
Rattus norvegicus [3]
  Biodistribution: 0.15%
Rattus norvegicus [4]
  Dose/g: 0.36%
Rattus norvegicus [5]
  Dose/g: 1.19%
Rattus norvegicus [6]
  Dose/g: 0.13%
Rattus norvegicus [7]
  Biodistribution: 0.23%
Rattus norvegicus [8]
  Biodistribution: 0.06%
Rattus norvegicus [9]
  Dose/g: 0.66%
Rattus norvegicus [10]
  Biodistribution: 0.26%
Rattus norvegicus [11]
  Dose/g: 0.25%
Rattus norvegicus [12]
  Dose/g: 0.24%
Rattus norvegicus [13]
  Biodistribution: 1.43%
Rattus norvegicus [14]
  Biodistribution: 0.21%
Rattus norvegicus [15]
  Dose/g: 0.28%
Rattus norvegicus [16]
  Biodistribution: 0.2%
[17]
  RSA: 28
Rattus norvegicus [18]
  Biodistribution: 0.3%
Rattus norvegicus [19]
  Dose/g: 0.44%
Rattus norvegicus [20]
  Biodistribution: 0.29%
Rattus norvegicus [21]
  Dose/g: 0.07%
Rattus norvegicus [22]
  Dose/g: 0.28%
Rattus norvegicus [23]
  Biodistribution: 0.17%
Rattus norvegicus [24]
  Dose/g: 0.18%
Rattus norvegicus [25]
  Biodistribution: 0.07%
